We go through two molecules from ChEMBL document CHEMBL1240390, “Activity of dalbavancin against Bacillus anthracis in vitro and in a mouse inhalation anthrax model” (Antimicrob Agents Chemother, 2010).

SMILES strings stand for the structures. Converted amounts (≈) assume the structure as drawn.

A short description of data set [1]: Plasma concentration in ICR mouse at 20 mg/kg, ip after 6 days. Details: dose 20 mg/kg, route intraperitoneal. In kind it is ADME, organism-based. The gist of the method:
(§1)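 Female ICR mice, 23 to 27 g, given single 5 or 20 mg/kg doses i.p. or i.v. (tail vein) in 5% glucose. Plasma was taken by cardiac puncture under halothane at 0.08 to 144 h, with 3 mice per route, dose and time point. Total drug was measured by microbiological agar diffusion assay; parameters came from noncompartmental analysis.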

In data set [2] the test system is Bacillus anthracis. Briefly: Antimicrobial activity against Bacillus anthracis str. Ames infected in BALB/c mouse assessed as mouse survival at 30 mg/kg, ip bid administered 24 hrs post infection for 14 days measured after 42 days. The note with it: route intraperitoneal. In kind it is functional.
The nature of data set [3]: AUC (0-infinity) in ICR mouse at 20 mg/kg, iv. Details: time infinity, dose 20 mg/kg, route intravenous. In kind it is ADME, organism-based. The settings on record: plasma. In outline: as §1
The nature of data set [4]: AUC (0-infinity) in ICR mouse at 5 mg/kg, ip. It counts as ADME, organism-based. The note with it: plasma. Details: dose 5 mg/kg, route intraperitoneal, time infinity. In outline:
as §1

Data set [5] deals with Bacillus anthracis. Nature of the data set: Antimicrobial activity against Bacillus anthracis str. Ames infected in BALB/c mouse prophylaxis model assessed as mouse survival at 60 mg/kg, ip administered 36 hrs post infection every 36 hrs for 14 days measured after 42 days. It counts as functional. The note with it: route intraperitoneal.
A short description of data set [6]: Cmax in ICR mouse at 5 mg/kg, ip after 2 hrs. In kind it is ADME, organism-based. The arrangement: dose 5 mg/kg, route intraperitoneal. The settings on record: in vivo. In outline:
as §1

Data set [7] can be described thus: Half life in ICR mouse at 5 mg/kg, ip. The note with it: in vivo. The arrangement: dose 5 mg/kg, route intraperitoneal. It counts as ADME, organism-based. The gist of the method:
as §1

The subject of data set [8] is Bacillus anthracis. Briefly: Antimicrobial activity against Bacillus anthracis str. Ames infected in BALB/c mouse prophylaxis model assessed as mouse survival at 120 mg/kg, ip administered 36 hrs post infection every 72 hrs for 14 days measured after 42 days. It counts as functional. The note with it: route intraperitoneal.
Data set [9] deals with Bacillus anthracis. Briefly: Antimicrobial activity against Bacillus anthracis str. Ames infected in BALB/c mouse prophylaxis model assessed as mouse survival at 60 mg/kg, ip administered 48 hrs post infection every 36 hrs for 14 days measured after 42 days. In kind it is functional. The note with it: route intraperitoneal.
Data set [10] has as its system Mus musculus. Nature of the data set: fAUC in ICR mouse at 20 mg/kg, ip. Details: dose 20 mg/kg, route intraperitoneal. The settings on record: in vivo. It counts as ADME, organism-based.
For data set [11], the system named is Bacillus anthracis. Nature of the data set: Antimicrobial activity against Bacillus anthracis str. Ames after 18-24 hrs by broth microdilution method. It counts as functional.
The subject of data set [12] is Mus musculus. Nature of the data set: T>MIC in ICR mouse at 20 mg/kg, ip. In kind it is ADME, organism-based. The arrangement: dose 20 mg/kg, route intraperitoneal. The note with it: in vivo.
Data set [13] is described as follows: Ratio of fCmax in ICR mouse at 5 mg/kg, ip after 2 hrs to MIC for Bacillus anthracis Ames. In kind it is functional. The settings on record: route intraperitoneal. In outline:
(§2)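 Female ICR mice (23 to 27 g) received a single i.p. dose of 5 or 20 mg/kg in 5% glucose. Plasma was taken by cardiac puncture from 0.08 to 144 h, with 3 mice per dose and time point. Total drug was measured by microbiological agar diffusion, and parameters were derived noncompartmentally. Free values assume 1.6% unbound and are divided by the Ames-strain MIC.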

In data set [14] the test system is Mus musculus. Briefly: fCmax in ICR mouse at 5 mg/kg, ip after 2 hrs. It counts as ADME, organism-based. The arrangement: dose 5 mg/kg, route intraperitoneal. The settings on record: in vivo.
The nature of data set [15]: AUC (0-infinity) in ICR mouse at 5 mg/kg, iv. In kind it is ADME, organism-based. Details: time infinity, dose 5 mg/kg, route intravenous. The note with it: plasma. The gist of the method:
as §1

A short description of data set [16]: Half life in ICR mouse at 20 mg/kg, ip. It counts as ADME, organism-based. Details: dose 20 mg/kg, route intraperitoneal. The settings on record: in vivo. In outline: as §1
The nature of data set [17]: Ratio of fAUC in ICR mouse at 5 mg/kg, ip to MIC against Bacillus anthracis Ames. It counts as functional. The note with it: route intraperitoneal. The gist of the method: as §2
Data set [18] concerns Mus musculus. Nature of the data set: fCmax in ICR mouse at 20 mg/kg, ip after 2 hrs. In kind it is ADME, organism-based. Details: dose 20 mg/kg, route intraperitoneal. The note with it: in vivo.
Data set [19] can be described thus: Ratio of fCmax in ICR mouse at 20 mg/kg, ip single dose after 2 hrs to MIC for Bacillus anthracis Ames. In kind it is functional. The note with it: route intraperitoneal. In outline: as §2
The test system of data set [20] is Mus musculus. Nature of the data set: T>MIC in ICR mouse at 5 mg/kg, ip. Details: dose 5 mg/kg, route intraperitoneal. The note with it: in vivo. It counts as ADME, organism-based.
A short description of data set [21]: Ratio of fAUC in ICR mouse at 20 mg/kg, ip to MIC against Bacillus anthracis Ames. In kind it is functional. The settings on record: route intraperitoneal. The gist of the method: as §2
The nature of data set [22]: AUC in patient with skin and soft tissue infections at 1000 mg, iv after 7 days. The note with it: human, plasma. It counts as ADME, organism-based.
The nature of data set [23]: AUC (0-infinity) in ICR mouse at 20 mg/kg, ip. It counts as ADME, organism-based. Details: time infinity, dose 20 mg/kg, route intraperitoneal. The settings on record: plasma. The gist of the method: as §1
The subject of data set [24] is Mus musculus. Nature of the data set: fAUC in ICR mouse at 5 mg/kg, ip. In kind it is ADME, organism-based. The arrangement: dose 5 mg/kg, route intraperitoneal. The settings on record: in vivo.
The subject of data set [25] is Bacillus anthracis. Briefly: Antimicrobial activity against Bacillus anthracis str. Ames infected in BALB/c mouse prophylaxis model assessed as mouse survival at >=15 mg/kg, ip administered 24 hrs post infection every 36 hrs for 14 days measured after 42 days. It counts as functional.
The subject of data set [26] is Bacillus anthracis. Briefly: Antimicrobial activity against Bacillus anthracis str. Ames infected in BALB/c mouse prophylaxis model assessed as mouse survival at 120 mg/kg, ip administered 48 hrs post infection every 72 hrs for 14 days measured after 42 days. The note with it: route intraperitoneal. It counts as functional.
The test system of data set [27] is Bacillus anthracis. Nature of the data set: Antimicrobial activity against Bacillus anthracis str. Ames infected in BALB/c mouse prophylaxis model assessed as mouse survival at >=30 mg/kg, ip administered 24 hrs post infection every 36 hrs for 14 days measured after 42 days. It counts as functional.
Data set [28] concerns Bacillus anthracis. Nature of the data set: Antimicrobial activity against Bacillus anthracis after 18-24 hrs by broth microdilution method. In kind it is functional. (Broth dilution looks for growth in wells or tubes with falling amounts of substance.)
Data set [29] is described as follows: Cmax in ICR mouse at 20 mg/kg, ip after 2 hrs. In kind it is ADME, organism-based. The arrangement: dose 20 mg/kg, route intraperitoneal. The settings on record: in vivo. In outline:
as §1

In general, AUC(0-inf) refers to the area under the concentration-time curve extrapolated to infinity. Read a high AUC(0-inf) as high exposure. As usually defined, the Cmax is the peak of the concentration-time curve. For orientation: half-life means the time needed for the level to fall by half in the phase considered. High values mean slow loss, low ones fast loss. In general, MIC refers to the smallest concentration in the dilution series that meets the test's criterion for growth inhibition. A low value points to inhibition by little substance. The AUC is concentration integrated over time. The low end stands for less exposure, the high end for more exposure. By MIC50 is commonly meant the lowest concentration that inhibits either 50% of growth or 50% of the strains tested, depending on the study. Low values mean greater potency, high ones weaker potency. Usually MIC90 stands for the lowest concentration that inhibits either 90% of growth or 90% of the strains tested, depending on the study. Low readings indicate higher susceptibility, high ones lower susceptibility.

On to `CN[C@H]1C(=O)N[C@@H]2Cc3ccc(cc3)Oc3cc4cc(c3O[C@@H]3O[C@H](C(=O)O)[C@@H](O)[C@H](O)[C@H]3NC(=O)CCCCCCCCC(C)C)Oc3ccc(cc3Cl)[C@@H](O)[C@@H]3NC(=O)[C@H](NC(=O)[C@@H]4NC(=O)[C@@H](NC2=O)c2cc(cc(O)c2Cl)Oc2cc1ccc2O)c1ccc(O)c(c1)-c1c(O[C@H]2O[C@H](CO)[C@@H](O)[C@H](O)[C@@H]2O)cc(O)cc1[C@@H](C(=O)NCCCN(C)C)NC3=O` [DALBAVANCIN], for which the concentration at 144 h in data set [1] was not below 400 ng/mL. The Activity is 100% with Bacillus anthracis [2]; 70% in the data set with Bacillus anthracis [5]; 70% with Bacillus anthracis [8]; 70% in the data set with Bacillus anthracis [9]; 80% in the data set on Bacillus anthracis [25]; 70% in the data set with Bacillus anthracis [26]. Further, the Activity with Bacillus anthracis [27] stood at 80%. Besides, the AUC(0-inf) turned out to be 1070 µg·h/mL in [3], 176 µg·h/mL in data set [4], 200 µg·h/mL in data set [15] and 848 µg·h/mL in data set [23]. For the same molecule, the peak concentration (Cmax) amounted to 15200 ng/mL in data set [6] and 71300 ng/mL in data set [29]. The half-life in [7] and in [16] was 53.4 h each time. Also, the fAUC came out at 13.6 µg·h/mL with Mus musculus [10] and 2.8 µg·h/mL with Mus musculus [24]. In addition, the MIC in the data set on Bacillus anthracis [11] was found to be 0.06 µg/mL (≈ 0.033 µM). Also, the “T>MIC” value came out at 38 h in the data set on Mus musculus [12] and 17.8 h with Mus musculus [20]. The Ratio is listed as 4 in [13], 46.7 in data set [17], 19 in data set [19] and 227 in data set [21]. The fCmax in the data set with Mus musculus [14] is on record as 0.24 mg/L; in the data set with Mus musculus [18], 1.14 mg/L. In addition, in data set [22], the AUC at 168 h was determined as 756 µg·h/mL. The same molecule returned an MIC50 against Bacillus anthracis [28] of 0.06 µg/mL (≈ 0.033 µM). Besides, the MIC90 against Bacillus anthracis [28] was 0.25 µg/mL (≈ 0.138 µM).

`CN[C@H](CC(C)C)C(=O)N[C@H]1C(=O)N[C@@H](CC(N)=O)C(=O)N[C@H]2C(=O)N[C@H]3C(=O)N[C@H](C(=O)N[C@H](C(=O)O)c4cc(O)cc(O)c4-c4cc3ccc4O)[C@H](O)c3ccc(c(Cl)c3)Oc3cc2cc(c3O[C@@H]2O[C@H](CO)[C@@H](O)[C@H](O)[C@H]2O[C@H]2C[C@](C)(N)[C@H](O)[C@H](C)O2)Oc2ccc(cc2Cl)[C@H]1O` [VANCOMYCIN] had an MIC against Bacillus anthracis [28] of 2 µg/mL (≈ 1.38 µM).
